Laboratory results taken from PMC8183215 (Journal for Immunotherapy of Cancer, 2021).
Residues, ends and D or L forms follow the SMILES beside them.

Assay: In vitro plasma stability
Assay type: in vitro ADME
Conditions: rat, pH 7.4
Procedure, shortened: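 Test compound prepared as a 1000 ng/mL stock in 0.01 M Tris-HCl (pH 7.4), then mixed in equal volume with rat plasma and incubated at 37 °C. Samples were taken at 0, 2, 5, 10, 30 and 60 min, and methanol was added to precipitate protein. After centrifugation at 12 000 rpm for 15 min and a second spin of the supernatant, UPLC-MS peak areas gave the half-life.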

| Compound | half-life at 500 ng/mL |
| --- | --- |
| CC(C)C[C@H](NC(=O)[C@H](CCCCN)NC(=O)[C@H](CCCNC(=N)N)NC(=O)[C@@H]1CCCN1C(=O)[C@H](CCC(=O)O)NC(=O)CNC(=O)[C@H](Cc1ccc(O)cc1)NC(=O)[C@H](C)NC(=O)[C@@H](N)CO)C(=O)O [peptide 1] (H-SAYGEPRKL-OH; N-terminus and C-terminus assumed) | ~5 min |
| CC[C@H](C)[C@H](NC(=O)[C@@H](N)[C@@H](C)O)C(=O)N[C@@H](Cc1c[nH]c2ccccc12)C(=O)N[C@@H](CCSC)C(=O)N[C@@H](CC(C)C)C(=O)N[C@@H](CC(C)C)C(=O)N[C@@H](CCSC)C(=O)N[C@@H](CC(C)C)C(=O)N[C@@H](CCC(N)=O)C(=O)O [peptide 2] (H-TIWMLLMLQ-OH) | ~5 min |
